Experimental data as given in the RNAGym collection of RNA variant scans (doi:10.1126/science.aae0568).
This sample holds only a part of the variants without activity.

B1: tRNA (parent)
chain: GUUCCGUUGGCGUAAUGGUAACGCGUCUCCCUCCUAAGGAGAAGACUGCGGGUUCGAGUCCCGUACGGAACG

Variants of: B1
Test: yeast fitness relative to wild type (ratio to wild type); higher = fitter; tRNA-Arg(CCU), competitive growth, 37 C, YPD
How it was run: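 Genotype frequency changes were the basis for Darwinian fitness relative to wild type. The frequencies came from 100-nucleotide paired-end sequencing of gene amplicons from the start population and each end population of pooled yeast strains with tRNA-Arg(CCU) gene variants at the native locus. Competition ran in YPD at 37°C for 24 hours in six replicates, genotypes needed ≥ 100 starting reads, and estimates < 0.5 were set to 0.5.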

Variant | yeast fitness
U16C C31A A42U C62G A70C | ≤ 0.5
G18A U19C A43U U59A | 0.538
U16C C27G | 0.727
G17A G25A C31G G68A | ≤ 0.5
G17C G25A C49A A69U | ≤ 0.5
G18A A20U C34U A36G | ≤ 0.5
U16G A65U A70U | 0.64
G17C A43C G51A | ≤ 0.5
G18C A42U G48C G68C A69U | ≤ 0.5
G18A U26G A42U A65G C66G G68A | ≤ 0.5
G18A A21U C49A C60G A70U | ≤ 0.5
G18C A21U U26C G51C | 0.739
U16C G52C A70G | ≤ 0.5
G17A A37C C55U | 0.56
G17A U32C A37G A69C | 0.5
G18A A65C | 0.759
G17C U28G C29U A37C A65C | ≤ 0.5
U16G U28G C34U C49U G63C | ≤ 0.5
G18C G41C C62G | ≤ 0.5
G17C U53A | 0.583
G17A C31A C33U U59G A65C | ≤ 0.5
G17C A40G A42C A45U U54C | ≤ 0.5
G17C U28A C34G G38A G51A | 0.512
G17A C33U A36U C46A | 0.822

Variant | yeast fitness
U16G C29U C46U G67C A69U | 0.521
G17C C22G G52A | ≤ 0.5
G17A C24U | 0.778
G18A C29A C49U | ≤ 0.5
G17C C62G | 0.57
G17A C49U | 0.892
G17A C49G | 0.761
G17A C61G | 0.573
U16C G39C | 0.696
G18A C22G C24G | ≤ 0.5
G18A C22U C24G | ≤ 0.5
G17A C30A | 0.71
G17A A20G C27G A36C | 0.609
G17C C24U C46G C62G | 0.572
U16G U26G A36G G68C | 0.629
G17C A20U U54A C61U | 0.546
U16G U53C C61G | ≤ 0.5
G18C G50A | 0.609
U16G G39C G56C | ≤ 0.5
G17C U47G | ≤ 0.5
G17A C46G U54C | 0.562
G18A A21C C30U | ≤ 0.5
U16G C31U A42U | 0.522
G18C C24U C66U | ≤ 0.5

Variant | yeast fitness
U16G U28C | 0.862
G17A U28C A42C C66U | ≤ 0.5
G18C G44A G63C A65C | ≤ 0.5
G17A C31U U35C A57G | 0.527
G18A C27U G39A C60A | ≤ 0.5
G17A A37C | 0.681
G17A U35G G48C C66U | 0.535
G17A C31G | 0.85
G17A C31A | 0.706
G18A G23A C33A U64C | 0.789
G18C C24G A45G C55G | 0.693
G17A C29U G67A | 0.553
G17A C55U | 0.681
G18A C29U C31A | 0.575
G17A C31A G68C | ≤ 0.5
G18A U47C | 0.728
G17C C24A A45C G52A | ≤ 0.5
G18C C22G G56A | 0.568
U16C G48C C62U A65G | ≤ 0.5
G18A C33A G44A U64C | ≤ 0.5
G18C C62A C66A | ≤ 0.5
G17C C22G C24A C62A A70C | 0.57
G18C C29U C30U C49U G67A | ≤ 0.5
G17A G56C | 0.527

Variant | yeast fitness
G18C C29U C30U A37G C49U G67A | ≤ 0.5
G17C U28G G48A A69C | ≤ 0.5
G18C C31G C55G A57C | ≤ 0.5
G18A A36C | 0.503
G17A G23A C66A | 0.776
G17A G18A C61A | ≤ 0.5
G17C G50C | 0.536
G18C C24A A36U | ≤ 0.5
G17A A20G C27G A36C A65U | ≤ 0.5
G17A G63A | 0.744
G17A G63C | 0.579
G18A U54C | 0.646
U16G C27U U28A G52C U54A C66U | ≤ 0.5
G18A C30U A45C G52C | ≤ 0.5
U16G G41C A45U G51A C61U A70C | 0.639
G17U A37U | ≤ 0.5
G18A A40G C62A A65U C66U | ≤ 0.5
U16G C29U C30U | ≤ 0.5
G18C C31G G44C | 0.658
G18C A42U G48C U64C | ≤ 0.5
G17C C22G C55G C60A | ≤ 0.5
G17A C29U C34A | ≤ 0.5
U16G A57G C62G C66U | 0.517
U16C C24U C30U C66U | ≤ 0.5

Variant | yeast fitness
G18A C31A A43G G50A A57U | 0.572
U16G A21U C34G A40U | 0.624
G18C A65G | 0.62
U16G A36G A65G | ≤ 0.5
U16G C30U C46G | 0.541
G17A C30G A40G C60A | 0.678
G18A C31A G44A | 0.534
G17A G25C A40U | 0.574
U16G C30G C55G | ≤ 0.5
U16C U32C C49A | 0.617
G18A A21C U32G | 0.614
G18A A20G | 0.613
G18A A20U | 0.721
G18C C34U | ≤ 0.5
G17A C22A A45C C46U | 0.578
G17A G25A C34U C55G | 0.532
U16C C34G G51A | 0.534
U16C G50C C66U | 0.584
U16C G18A C24G A45U U47C | ≤ 0.5
G18C C24U C30G | ≤ 0.5
G18A A70C | 0.74
G18A A70G | 0.646
U16G A40U C62G | 0.566
G17A U19A A21C G44C | ≤ 0.5

Variant | yeast fitness
G17C | 0.7
G17A | 0.835
G17U | 0.851
G18A C33G U53A | ≤ 0.5
G17C C24U C49U U59A | 0.533
G18A C24A C62U | 0.536
G17U C30A A43U C66U | ≤ 0.5
U16C C31A C34U A69C | ≤ 0.5
G17A A21G U28G C62G | ≤ 0.5
G17A C46U U59A | 0.584
G18A C34G C46A C62U A69C | ≤ 0.5
G17A C24G C27G C62U G67A | ≤ 0.5
U16C C49A | 0.731
G17A C22U | 0.737
U16G U26A C34U G50A A69U | 0.551
G17A U32A | 0.691
G17C C22G C24A C62A | ≤ 0.5
G17C A20G A57G C62U | ≤ 0.5
U16C U59A | 0.852
G18A C22U C30U C33U A45C | ≤ 0.5
G17U C46A | 0.785
G18A C24G G56A C66U | ≤ 0.5
U16G C60A | 0.606
G17C G41A | 0.615

Variant | yeast fitness
G17A A42G | 0.732
U16C U28C | 0.859
U16C C62U | 1
G17A A70C | 0.842
G17A A70G | 0.866
G18A U19C C27G C61A U64G | ≤ 0.5
G18A G25C C49U | 0.74
G17C C29U A37C A65C | 0.555
G17C C29U A37C A69U | ≤ 0.5
G18C C29U C34U A36G G58C | ≤ 0.5
U16G U19A G23C C49U | ≤ 0.5
G18A A37G | 0.547
G17A C22G C29U G51C C55G | ≤ 0.5
U16G C22A C62A | ≤ 0.5
G17C C34U C61U | 0.55
G17A U28G C62G | ≤ 0.5
G18A U47C A57U | ≤ 0.5
G17A C60U | 0.594
U16C G52A G56A | 0.69
G17C U19A C49G A69G | ≤ 0.5
G17A C22U C46U C66U A70C | ≤ 0.5
G18A C30G C34G | ≤ 0.5
G18C C24G U35C G50C C55G G67C | ≤ 0.5
